Values after ≈ are worked out from the molar mass of the structure shown. Active and inactive are the calls of the source. No cut-off for these calls is given here.
Tests used:
Staphylococcus aureus [1] = assay: Bactericidal activity against vancomycin-resistant Staphylococcus aureus VRS12 clinical isolate preincubated for 20 hrs followed by TSA plating and measured after 18 hrs; type: functional
Staphylococcus aureus [2] = assay: Bactericidal activity against methicillin-resistant Staphylococcus aureus NRS119 clinical isolate preincubated for 20 hrs followed by TSA plating and measured after 18 hrs; type: functional
Staphylococcus aureus [3] = assay: Bactericidal activity against methicillin-resistant Staphylococcus aureus USA500 NRS385 clinical isolate preincubated for 20 hrs followed by TSA plating and measured after 18 hrs; type: functional
Listeria monocytogenes = assay: Bacteriostatic activity against Listeria monocytogenes ATCC 19115 after 20 hrs by broth microdilution method; type: functional; conditions: ATCC 19115, 20 h
Procedure, shortened: (§1)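 MIC by broth microdilution across 128 to 1 μg/mL in 96-well plates, 37 °C for at least 20 h. MIC is the lowest concentration with no visible growth.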

Staphylococcus aureus [4] = assay: Bacteriostatic activity against methicillin-resistant Staphylococcus aureus USA700 NRS386 clinical isolate after 20 hrs by broth microdilution method; type: functional; conditions: USA700 NRS386, 20 h
Procedure, shortened: (§2)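 Broth microdilution MIC over 128 to 1 μg/mL, run alongside methicillin, linezolid and vancomycin. MIC taken as the lowest concentration with no visible growth.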

Staphylococcus aureus [5] = assay: Bactericidal activity against methicillin-resistant Staphylococcus aureus USA400 NRS123 clinical isolate preincubated for 20 hrs followed by TSA plating and measured after 18 hrs; type: functional
Staphylococcus aureus [6] = assay: Antibacterial activity against methicillin-resistant Staphylococcus aureus USA300 at 6 ug/ml preincubated up to12 hrs followed by agar plating and measured after 18 to 20 hrs by time-kill assay; type: functional, organism-based
Staphylococcus aureus [7] = assay: Bacteriostatic activity against methicillin-resistant Staphylococcus aureus USA300 NRS384 clinical isolate after 20 hrs by broth microdilution method; type: functional; conditions: USA300 NRS384, 20 h; procedure, shortened: as §2
Enterococcus faecalis [8] = assay: Bacteriostatic activity against Enterococcus faecalis ATCC 29212 after 20 hrs by broth microdilution method; type: functional; conditions: ATCC 29212, 20 h; procedure, shortened: as §2
Staphylococcus aureus [9] = assay: Bacteriostatic activity against Staphylococcus aureus ATCC 25923 after 20 hrs by broth microdilution method; type: functional; conditions: ATCC 25923, 20 h; procedure, shortened: as §2
Staphylococcus aureus [10] = assay: Bactericidal activity against methicillin-resistant Staphylococcus aureus USA800 NRS387 clinical isolate preincubated for 20 hrs followed by TSA plating and measured after 18 hrs; type: functional
Staphylococcus aureus [11] = assay: Bacteriostatic activity against vancomycin-resistant Staphylococcus aureus VRS12 clinical isolate after 20 hrs by broth microdilution method; type: functional; conditions: VRS12, 20 h; procedure, shortened: as §2
Staphylococcus aureus [12] = assay: Bacteriostatic activity against methicillin-resistant Staphylococcus aureus USA500 NRS385 clinical isolate after 20 hrs by broth microdilution method; type: functional; conditions: USA500 NRS385, 20 h; procedure, shortened: as §2
Staphylococcus aureus [13] = assay: Bactericidal activity against methicillin-resistant Staphylococcus aureus USA700 NRS386 clinical isolate preincubated for 20 hrs followed by TSA plating and measured after 18 hrs; type: functional
Staphylococcus aureus [14] = assay: Bacteriostatic activity against methicillin-resistant Staphylococcus aureus NRS119 clinical isolate after 20 hrs by broth microdilution method; type: functional; conditions: NRS119, 20 h; procedure, shortened: as §2
Staphylococcus aureus [15] = assay: Bacteriostatic activity against methicillin-resistant Staphylococcus aureus ATCC 33592 after 20 hrs by broth microdilution method; type: functional; conditions: ATCC 33592, 20 h; procedure, shortened: as §2
Enterococcus faecium [16] = assay: Bacteriostatic activity against vancomycin-resistant Enterococcus faecium ATCC 700221 clinical isolate after 20 hrs by broth microdilution method; type: functional; conditions: ATCC 700221, 20 h
Procedure, shortened: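 Broth microdilution MIC over 128 to 1 μg/mL in Brain Heart Infusion broth, 37 °C for at least 20 h. MIC taken as the lowest concentration with no visible growth.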

Staphylococcus aureus [17] = assay: Bactericidal activity against methicillin-resistant Staphylococcus aureus USA300 NRS384 clinical isolate preincubated for 20 hrs followed by TSA plating and measured after 18 hrs; type: functional
Staphylococcus aureus [18] = assay: Bactericidal activity against vancomycin-intermediate Staphylococcus aureus NRS1 clinical isolate preincubated for 20 hrs followed by TSA plating and measured after 18 hrs; type: functional
Enterococcus faecalis [19] = assay: Bacteriostatic activity against vancomycin-resistant Enterococcus faecalis ATCC 51575 after 20 hrs by broth microdilution method; type: functional; conditions: ATCC 51575, 20 h; procedure, shortened: as §2
Enterococcus faecium [20] = assay: Bactericidal activity against vancomycin-resistant Enterococcus faecium ATCC 700221 clinical isolate preincubated for 20 hrs followed by TSA plating and measured after 18 hrs; type: functional
Procedure, shortened: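 MBC: 4 μL from wells with no growth in the MIC plate (Brain Heart Infusion broth, 37 °C, at least 20 h) spotted onto Tryptic Soy Agar. Read after at least 18 h at 37 °C.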

Staphylococcus aureus [21] = assay: Bacteriostatic activity against methicillin-resistant Staphylococcus aureus USA400 NRS123 clinical isolate after 20 hrs by broth microdilution method; type: functional; conditions: USA400 NRS123, 20 h; procedure, shortened: as §2
[22] = Ratio of non toxic concentration for human Caco2 cells to MIC for methicillin-resistant Staphylococcus aureus ATCC 33592; type: toxicity; conditions: Caco-2 cells
Escherichia coli [23] = assay: Bacteriostatic activity against Escherichia coli BW25113 after 20 hrs by broth microdilution method; type: functional; conditions: BW25113, 20 h; procedure, shortened: as §1
Staphylococcus aureus [24] = assay: Ratio of MIC for methicillin-resistant Staphylococcus aureus USA400 NRS123 measured after 10th to 14th passage to MIC for methicillin-resistant Staphylococcus aureus USA400 NRS123 measured prior 10th to 14th passage; type: functional
Procedure, shortened: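 MRSA USA400 (NRS123) passaged serially, once a day, over 14 passages in two weeks. Broth microdilution MIC of test agent and ciprofloxacin measured after each passage. A four-fold MIC shift taken as resistance.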

Enterococcus faecalis [25] = assay: Potency index, ratio of vancomycin MIC to test compound MIC for vancomycin-resistant Enterococcus faecalis ATCC 51575
Acinetobacter baumannii = assay: Bacteriostatic activity against Acinetobacter baumannii ATCC 19606 after 20 hrs by broth microdilution method; type: functional; conditions: ATCC 19606 = CIP 70.34 = JCM 6841, 20 h; procedure, shortened: as §1
Staphylococcus aureus [26] = assay: Bacteriostatic activity against methicillin-resistant Staphylococcus aureus USA800 NRS387 clinical isolate after 20 hrs by broth microdilution method; type: functional; conditions: USA800 NRS387, 20 h; procedure, shortened: as §2
J774 = assay: Cytotoxicity against mouse J774 cells assessed as decrease in cell viability up to 128 ug/ml after 24 hrs by MTS assay; type: cell-based; conditions: j774, 24 h
Staphylococcus aureus [27] = assay: Antibacterial activity against Staphylococcus aureus assessed as growth inhibition at 16 ug/ml after 24 hrs; type: functional, organism-based
Procedure, shortened: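 S. aureus grown in Mueller Hinton Broth to early exponential phase, then exposed to compound (16 μg/mL; DMSO stocks 10 mg/mL) or DMSO in duplicate, 37 °C for 24 h. OD600 read; percent normalized OD600 = (X − media blank)/(DMSO control − media blank) × 100.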

[28] = Ratio of non toxic concentration for mouse J774 cells to MIC for methicillin-resistant Staphylococcus aureus ATCC 33592; type: toxicity
Pseudomonas aeruginosa = assay: Bacteriostatic activity against Pseudomonas aeruginosa ATCC 15442 after 20 hrs by broth microdilution method; type: functional; conditions: ATCC 15442, 20 h; procedure, shortened: as §1
Staphylococcus aureus [29] = assay: Potency index, ratio of methicillin MIC to test compound MIC for methicillin-resistant Staphylococcus aureus ATCC 33592; type: functional
Caco-2 = assay: Cytotoxicity against human Caco2 cells assessed as decrease in cell viability up to 128 ug/ml after 24 hrs by MTS assay; type: cell-based; conditions: caco-2, 24 h
Procedure, shortened: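 Caco-2 cells were grown in DMEM with 20% FBS, 1X non-essential amino acids and penicillin-streptomycin at 37 °C, 5% CO2. Viability is % of DMSO-treated cells.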

Escherichia coli [30] = assay: Bacteriostatic activity against AcrAB-tolC deficient Escherichia coli JW5503-1 after 20 hrs by broth microdilution method; type: functional; conditions: JW5503-1, 20 h; procedure, shortened: as §1
Klebsiella pneumoniae = assay: Bacteriostatic activity against Klebsiella pneumoniae BAA 1706 after 20 hrs by broth microdilution method; type: functional; conditions: BAA 1706, 20 h; procedure, shortened: as §1
Staphylococcus aureus [31] = assay: Bacteriostatic activity against vancomycin-intermediate Staphylococcus aureus NRS1 clinical isolate after 20 hrs by broth microdilution method; type: functional; conditions: NRS1, 20 h; procedure, shortened: as §2
Staphylococcus aureus [32] = assay: Antibacterial activity against methicillin-resistant Staphylococcus aureus USA300 in BALB/c mouse wound infection model assessed as reduction in bacterial burden in wound at 2% administered topically bid for 5 days relative to control; type: functional; design: scale not given: the % may be the effect or the level left
Procedure, shortened: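 Female BALB/c mice, eight weeks old, n = 5 per group, injected intradermally with 40 μL of 1.32×10^9 CFU/mL MRSA USA300. Once an abscess or open wound formed, it was treated topically twice daily for five days with 2% agent in petroleum jelly, with vehicle as control. Wound tissue excised 12 h after the last dose, homogenized in PBS, diluted and plated on mannitol salt agar for 16 h or more at 37 °C. CFU reduction calculated against vehicle.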

Staphylococcus aureus [33] = assay: Bacteriostatic activity against methicillin-resistant Staphylococcus aureus USA400 NRS123 measured over 14 days by broth microdilution method
Staphylococcus aureus [34] = assay: Antibacterial activity against methicillin-resistant Staphylococcus aureus USA300 at 12 ug/ml preincubated for 24 hrs followed by agar plating and measured after 18 to 20 hrs by time-kill assay relative to control; type: functional

Row | Structure (SMILES) | MBC (Staphylococcus aureus [1]) [µg/mL] | MBC (Staphylococcus aureus [2]) [µg/mL] | MBC (Staphylococcus aureus [3]) [µg/mL] | MIC (Listeria monocytogenes) [µg/mL] | MIC (Staphylococcus aureus [4]) [µg/mL] | MBC (Staphylococcus aureus [5]) [µg/mL] | MIC (Staphylococcus aureus [7]) [µg/mL] | MIC (Enterococcus faecalis [8]) [µg/mL] | MIC (Staphylococcus aureus [9]) [µg/mL] | MBC (Staphylococcus aureus [10]) [µg/mL] | MIC (Staphylococcus aureus [11]) [µg/mL] | MIC (Staphylococcus aureus [12]) [µg/mL] | MBC (Staphylococcus aureus [13]) [µg/mL] | MIC (Staphylococcus aureus [14]) [µg/mL] | MIC (Staphylococcus aureus [15]) [µg/mL] | MIC (Enterococcus faecium [16]) [µg/mL] | MBC (Staphylococcus aureus [17]) [µg/mL] | MBC (Staphylococcus aureus [18]) [µg/mL] | MBC (Enterococcus faecium [20]) [µg/mL] | MIC (Staphylococcus aureus [21]) [µg/mL] | other results
1 | CN[C@H](CC(C)C)C(=O)N[C@H]1C(=O)N[C@@H](CC(N)=O)C(=O)N[C@H]2C(=O)N[C@H]3C(=O)N[C@H](C(=O)N[C@H](C(=O)O)c4cc(O)cc(O)c4-c4cc3ccc4O)[C@H](O)c3ccc(c(Cl)c3)Oc3cc2cc(c3O[C@@H]2O[C@H](CO)[C@@H](O)[C@H](O)[C@H]2O[C@H]2C[C@](C)(N)[C@H](O)[C@H](C)O2)Oc2ccc(cc2Cl)[C@H]1O [VANCOMYCIN] | > 128 | ≤ 1 | 2 (≈ 1.38 µM) | 1 (≈ 0.69 µM) | ≤ 1 | ≤ 1 | ≤ 1 | 2 (≈ 1.38 µM) | 1 to 2 (≈ 0.69 to 1.38 µM) | 2 (≈ 1.38 µM) | > 128 | ≤ 1 | ≤ 1 | ≤ 1 | 1 to 2 (≈ 0.69 to 1.38 µM) | > 128 | ≤ 1 | 4 (≈ 2.76 µM) | > 128 | ≤ 1 | Activity (Staphylococcus aureus [6]): Active; MIC (Enterococcus faecalis [19]): > 128 µg/mL
2 | C[C@@H]1C[C@H](C)CN(S(=O)(=O)c2ccc(C(=O)Nc3nnc(-c4cccs4)o3)cc2)C1 (mixture of isomers) | > 128 | > 128 | > 128 | 4 | 2 | > 128 | 2 | 4 | 2 to 4 | > 128 | 2 | 2 | > 128 | 2 | 2 to 4 | 2 | > 128 | > 128 | 128 | 2 | selectivity ratio [22]: 63; MIC (Escherichia coli [23]): > 128 µg/mL; Ratio (Staphylococcus aureus [24]): 1; Ratio (Enterococcus faecalis [25]): >32; MIC (Acinetobacter baumannii): 128 µg/mL; MIC (Staphylococcus aureus [26]): 2 µg/mL; Activity (J774): Non-Toxic; growth inhibition (GI) (Staphylococcus aureus [27]): Active; selectivity ratio [28]: 63; MIC (Pseudomonas aeruginosa): > 128 µg/mL; Ratio (Staphylococcus aureus [29]): > 64; Activity (Caco-2): Non-Toxic; MIC (Escherichia coli [30]): 2 µg/mL; MIC (Enterococcus faecalis [19]): 4 µg/mL; MIC (Klebsiella pneumoniae): > 128 µg/mL; MIC (Staphylococcus aureus [31]): 2 µg/mL; Activity (Staphylococcus aureus [32]): 72.41%; Activity (Staphylococcus aureus [33]): Active; Activity (Staphylococcus aureus [34]): 2.01 deltalog10CFU/ml
3 | CC(=O)NC[C@H]1CN(c2ccc(N3CCOCC3)c(F)c2)C(=O)O1 [LINEZOLID] | 32 (≈ 94.9 µM) | 32 (≈ 94.9 µM) | 2 (≈ 5.93 µM) |  | ≤ 1 | 64 (≈ 190 µM) | ≤ 1 |  |  | 128 (≈ 379 µM) | ≤ 1 | ≤ 1 | 128 (≈ 379 µM) | 32 (≈ 94.9 µM) |  | ≤ 1 | 64 (≈ 190 µM) | 1 (≈ 2.96 µM) | 64 (≈ 190 µM) | ≤ 1 | MIC (Escherichia coli [23]): > 128 µg/mL; MIC (Staphylococcus aureus [26]): ≤ 1 µg/mL; MIC (Escherichia coli [30]): 8 µg/mL (≈ 23.7 µM); MIC (Staphylococcus aureus [31]): ≤ 1 µg/mL
4 | CC(=O)O[C@H]1C[C@@]2(C)[C@@H](C[C@@H](O)[C@H]3[C@@]4(C)CC[C@@H](O)[C@@H](C)[C@@H]4CC[C@@]32C)/C1=C(\CCC=C(C)C)C(=O)O [FUSIDIC ACID] |  |  |  |  |  |  |  |  |  |  |  |  |  |  |  |  |  |  |  |  | Activity (Staphylococcus aureus [32]): 77.91%
